Experimental data reported in the EternaBench riboswitch data.

System: MS2 coat protein
Assay: apparent Kd, MS2 coat protein; higher = weaker binding; RNA-MaP array; FMN 200 µM where present
Method in brief: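 The titrant was SNAP-549-labelled MS2 coat protein, run from 0.7 or 1.5 nM in doubling steps to 3 µM. It was applied to designs transcribed by stalled E. coli RNA polymerase on Illumina sequencing-chip clusters, without ligand first and then with constant ligand, in 100 mM Tris-HCl pH 7.5, 80 mM KCl, 4 mM MgCl2, BSA, DTT, yeast tRNA and Tween-20. The apparent Kd is the median of filtered per-cluster binding-curve fits, with green signal normalised to red-channel RNA signal and control-cluster median Fmax.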

[1] = designed as: OFF switch for flavin mononucleotide, no ligand
[2] = ligand present: flavin mononucleotide, designed as: OFF switch for flavin mononucleotide
[3] = designed as: ON switch for flavin mononucleotide, no ligand
[4] = ligand present: flavin mononucleotide, designed as: ON switch for flavin mononucleotide

Row | Sequence | apparent Kd [1] [nM] | apparent Kd [2] [nM] | apparent Kd [3] [nM] | apparent Kd [4] [nM]
1 | UCGCUGCGAGGAUAUACAUGAGGAUCACCCAUGUGCGGGUCCGGGUUUUCGUCCAUUAGUAGAAGGCGCAGUGA | 369 | 46.5 | – | –
2 | GUACGCUCAGGAUAUCAAGGGCUGUACAUGAGGAUCACCCAUGUUAUCUUGGUGUCAGCGUGAGAAGGGAGGGAAA | 26 | 32.7 | – | –
3 | AUCCGGCGUGUAGGAUAUGGAAAAGAAAAGGAUCCAGAAGGACAUGAGGAUCACCCAUGUACAUGUAAACAGUCAUCACCGGAA | 36.2 | 58.9 | – | –
4 | AAUUUUUAACAGAAGGCGUUUAUAGUUAAGUUACGAGGAUAUGUAUUACAUGAGGAUCACCCAUGUUACUAGGGUAGUAUAUAA | – | – | 22.1 | 20.7
5 | ACAGCGGCAGGAUAUGCAUGCUCCGACUUAUGCCUACAAAGACAUGAGGAUCACCCAUGUAGAAGGGCCAGCGG | 13.8 | 15.2 | – | –
6 | GGUUAUUGCAAGGAUAUGCUUUUUUUUGAUAUUGCAGAAGGUGCAACAUGAGGAUCACCCAUGUUGGAUGGGUU | 119 | 162 | – | –
7 | AGGUGUAGAGGAUAUCUCUUCUCUCACAUGAGGAUCACCCAUGUUCUAAAGUCCAAGGAGAGAGAAGGCUACACCA | 19.8 | 15.6 | – | –
8 | GGGUACAUCGGAGGAUAUCAUGUAAAUACAUGAGGAUCACCCAUGUCGAGGGAGACAUCGGAGAUUGAGAAGGCCGAUGUACCG | – | – | 57.4 | 460
9 | AAUUAACUCACAGGAUAUAGCAGAGGUCGAGUGAACUUACAGGCGACUAGGCUAGAAGGGUGACCACAUGAGGAUCACCCAUGU | – | – | 834 | 117
10 | GUUAUUAUUAGUUCAUACUAUAAGAUAGAAGGUGAUUUAUUGACAUGAGGAUCACCCAUGUAAUUCAAGGAUAUGUAGAUACUC | – | – | 374 | 248
11 | AGUCGUCAAGGAUAUAUAGUGAAGCACAAGCAGUGCCCUCUACAUGAGGAUCACCCAUGUAGAAGGUGGCGACU | 15.6 | 14.2 | – | –
12 | GUCAGCUCGAGAGGAUAUACAACACUGCUUCGGCAGUGUAUUAAGAUCACAUGAGGAUCACCCAUGUAGAAGGCACGAGCUGAU | 9.31 | 89.2 | – | –
13 | AAGGAGUGAGGAUAUGCUGCUCGUCACUUGCGUGAUGAGUAGCAGAAGGCACAUGAGGAUCACCCAUGUAAAAA | 41.5 | 49.7 | – | –
14 | AAUAUGUUGCAGAAGGUUAUUUUUAUAACGAUCCACUUGACAUGAGGAUCACCCAUGUAAUUGUUGAAGGAUAUGCAAUAUAUU | 6.79 | 7.11 | – | –
15 | UGGUACUAGGGAGGAUAUGGGAAGAUACAUGAGGAUCACCCAUGUUUAAGAAUGCCGAGAGGGAACUAGAAGGCCCUAGUACCU | – | – | – | 14.5
16 | GGUCGUCAUAUUAACAUGAGGAUCACCCAUGUGAAAACACAUGAGGAUAUGCAUCCUAAUUGGAUGCAGAAGGCAUGGACGACC | – | – | 23.7 | 6.49
17 | CCAUCAGCGGGCGUAUCGGUUGGACAUGAGGAUCACCCAUGUAGAAGGACAGGUGUAUUUCGGCUGUAGGAUAUACAUUUGGUG | 26 | 79.9 | – | –
18 | UGGUACUAGGGAGGAUAUGGGAAGAUACAUGAGGAUCACCCAUGUUUAAGAAUGCCGAGAGGCAACUAGAAGGCCCUAGUACCC | – | – | 430 | 19.1
19 | CGUGCGUCGACAGGAUAUACAGAUUGGCUCCGGUACAUGAGGAUCACCCAUGUAGAAGGGUCACGCACGGAUAGUUCGAUAUUA | 9.36 | 43.1 | – | –
20 | CGUUGACAUGAGGAUCACCCAUGUCAGAUCUGGUCAGGAUAUGGUGUGGUUUGGCUAUUGCCAGAAGGGACGUCUG | – | – | 43.1 | 46.8
21 | UUAAAUCAUGUAGGAUAUGCAUGGCGAAGCUACGCAGAAGGACAUGAGGAUCACCCAUGUGCUAGCGACAGAGAACUGUUGCAA | 56.9 | 311 | – | –
22 | CUCUACAUAGGAUAUACAUGAGGAUCACCCAUGUAUGUUUCGACAUGCGUUUACCUCGGUAGAAGGAUGUAGUA | 68.2 | 185 | – | –
23 | UCAUUUAUUACAGGAUAUGUUAGUAUACAGUUGUUUGGUUAUUACAUAAUAACAGAAGGGUAGAACAUGAGGAUCACCCAUGUA | – | – | 244 | 113
24 | UGAGUAGCGAAACAAUGCACAUGAGGAUCACCCAUGUCUACACAGGAUAUGCGACGCUCCAGUUAGCAGAAGGGUGAACUCAAA | – | – | 40.2 | 82.3
25 | GCACUGCAGCGGCGCACGAGACAUGAGGAUCACCCAUGUGACAGAAGGGACUUGUUAAAGGUAGGUCAGGAUAUGUCUUAAAAG | – | – | 219 | 65.8
26 | UCUCGACAUGAGGAUCACCCAUGUCAGGAUAUUGUAUUAGAGGUUUUUUACCUUAUAACAAGAAGGGAUGUGUG | 22.9 | 26.8 | – | –
27 | UCGAUGCUAGGAUAUACGUAUAAAACCACCGUAGAGUCCUCACAUGAGGAUCACCCAUGUAGAAGGAGCAUCUA | 17.3 | 23.4 | – | –
28 | CUAAAUCAUGUAGGAUAUGCGUGGCGAAGCUAUGCAGAAGGACAUGAGGAUCACCCAUGUCUUUCUGUCUGCGUACAGACGGAA | 23.5 | 135 | – | –
